This note sets out measurements from ChEMBL document CHEMBL1143012, “Synthesis and pharmacological in vitro and in vivo evaluations of novel triazole derivatives as ligands of the ghrelin receptor. 1” (J Med Chem, 2007).

For experiment [1], the target named is T1, Growth hormone secretagogue receptor type 1 (Homo sapiens, UniProt Q92847). Nature of the experiment: Activity at human GHS1a receptor expressed in CHO cells assessed as intracellular calcium mobilization relative to 0.1 uM ghrelin. Type of experiment: functional, cell-based. In general terms: Calcium assays in cells follow changes in intracellular calcium, usually with a dye or a luminescent sensor.
T1 sequence (Q92847 whole entry): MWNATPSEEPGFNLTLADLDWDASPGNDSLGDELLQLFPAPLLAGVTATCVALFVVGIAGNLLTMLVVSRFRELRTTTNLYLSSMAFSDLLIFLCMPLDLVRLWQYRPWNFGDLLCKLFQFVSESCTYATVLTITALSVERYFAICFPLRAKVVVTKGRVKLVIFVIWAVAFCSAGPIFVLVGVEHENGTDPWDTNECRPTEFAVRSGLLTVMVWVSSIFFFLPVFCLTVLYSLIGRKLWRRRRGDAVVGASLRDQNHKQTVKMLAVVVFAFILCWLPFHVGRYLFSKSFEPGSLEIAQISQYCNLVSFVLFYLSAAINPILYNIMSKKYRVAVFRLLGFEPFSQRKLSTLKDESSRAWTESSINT

Experiment [2] addresses T1, Growth hormone secretagogue receptor type 1. Nature of the experiment: Displacement of [125I-His9]ghrelin from human GHS1a receptor expressed in LLC PK1 cells. Type of experiment: cell-based. In short, it runs like this:
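Membranes from LLC PK-1 cells transiently electroporated with hGHS-R1a (harvested about 48 h), 10 µg protein, incubated 60 min at 25 °C with 60 pM 125I-His9-ghrelin in Tris pH 7.3/MgCl2/EDTA/bacitracin buffer. Filtered, washed, gamma counted; nonspecific binding with 10 µM ghrelin. Triplicates, at least three experiments.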
In general terms: Displacement assays read how much labelled ligand stays bound in the presence of the test substance.

Experiment [3] shares this target. Nature of the experiment: Agonist activity at human GHS1a receptor expressed in CHO cells assessed as induction of intracellular calcium mobilization. It counts as functional, cell-based. In a few lines:
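CHO cells transiently expressing hGHS-R1a via electroporation, Fluo-4AM loaded (1 µM, 1 h, 37 °C), calcium fluorescence read 60 s at ex 485/em 525 nm. EC50 from agonist dose-response curves, response as percentage of maximal signal from 10 µM ghrelin; triplicates, means of at least three experiments.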

For orientation: IC50 means the point on the concentration scale where inhibition reaches its midpoint. Higher therefore signals weaker potency. In general, EC50 refers to the concentration needed to bring the measured effect to its halfway point.

As for `CC(C)(N)C(=O)N[C@H](Cc1c[nH]c2ccccc12)c1nnc(Cc2ccccc2)n1CCc1c[nH]c2ccccc12`, the Activity in experiment [1] is 95%; in experiment [3] (filed as agonist) it was “Agonist”. The same compound yielded an IC50 in experiment [2] of 700 nM.
With `COc1cc(Cn2c(CCc3c[nH]c4ccccc34)nnc2[C@@H](Cc2c[nH]c3ccccc23)NC(=O)C(C)(C)N)cc(OC)c1`, the Activity in experiment [1] is 22%; in experiment [3] (filed as partial agonist) it was “Partial agonist”. Besides, the IC50 in experiment [2] is 150 nM.
Taken in the same sequence, the figures for `CC(C)(N)C(=O)N[C@H](Cc1c[nH]c2ccccc12)c1nnc(CCc2ccccc2)n1Cc1ccc(Cl)c(Cl)c1` were 53%, “Partial agonist” and 640 nM.
The like results for `Cc1ccc(Cn2c(CCc3ccccc3)nnc2[C@@H](Cc2c[nH]c3ccccc23)NC(=O)C(C)(C)N)cc1` were, in that order, 19%, “Partial agonist” and 140 nM.
Taken in the same sequence, the figures for `CC(C)(N)C(=O)N[C@H](Cc1c[nH]c2ccccc12)c1nnc(CCc2c[nH]c3ccccc23)n1Cc1ccc(Br)cc1` were 27%, “Partial agonist” and 100 nM.
Turning to `CC(C)(N)C(=O)N[C@H](Cc1c[nH]c2ccccc12)c1nnc(CCc2ccccc2)n1Cc1ccccn1`, the Activity in experiment [1] was 59%; in experiment [3] (filed as partial agonist) it was “Partial agonist”. The compound also displayed an IC50 in experiment [2] of over 1000 nM.
For `Cn1c(Cc2c[nH]c3ccccc23)nnc1[C@@H](Cc1c[nH]c2ccccc12)NC(=O)C(C)(C)N`, the IC50 in experiment [2] is 1700 nM.
In the case of `CC(C)(N)C(=O)N[C@H](Cc1c[nH]c2ccccc12)c1nnc(Cc2ccccc2)n1Cc1ccccn1`, the Activity in experiment [1] is 78%; in experiment [3] (filed as partial agonist), “Partial agonist”. Further, in experiment [2], the IC50 was over 1000 nM.
The like results for `COc1ccc(Cn2c(CCCc3c[nH]c4ccccc34)nnc2[C@@H](Cc2c[nH]c3ccccc23)NC(=O)C(C)(C)N)c(OC)c1` were, in that order, 27%, “Partial agonist” and 750 nM.
Turning to `CC(C)(N)C(=O)N[C@H](Cc1c[nH]c2ccccc12)c1nnc(CCc2c[nH]c3ccccc23)n1CC(c1ccccc1)c1ccccc1`, the Activity in experiment [1] was 62%; in experiment [3] (filed as partial agonist), “Partial agonist”. In addition, the half-inhibitory concentration (IC50) in experiment [2] amounted to 640 nM.
On to `CC(C)(N)C(=O)N[C@H](Cc1c[nH]c2ccccc12)c1nnc(Cc2ccccc2)n1Cc1ccc(Cl)c(Cl)c1`, for which the Activity in experiment [1] is 64%; in experiment [3] (filed as partial agonist), “Partial agonist”. Also, in experiment [2], the IC50 is 520 nM.
For `CC(C)(N)C(=O)N[C@H](Cc1c[nH]c2ccccc12)c1nnc(Cc2c[nH]c3ccccc23)n1CCc1ccccc1`, the values for the Activity in experiment [1] and in experiment [3] (filed as partial agonist) were 88% and “Partial agonist”, respectively. In experiment [2], this compound registered an IC50 of 300 nM.
As for `CCCCCCn1c(CCCc2c[nH]c3ccccc23)nnc1[C@@H](Cc1c[nH]c2ccccc12)NC(=O)C(C)(C)N`, the Activity in experiment [1] is 32%; in experiment [3] (filed as partial agonist) it was “Partial agonist”.
The like results for `CC(C)(N)C(=O)N[C@H](Cc1c[nH]c2ccccc12)c1nnc(Cc2ccccc2)n1Cc1cccc2ccccc12` were, in that order, 78% and “Partial agonist”.
Regarding `CC(C)(N)C(=O)N[C@H](Cc1c[nH]c2ccccc12)c1nnc(CCc2ccccc2)n1CCc1ccccc1`, the Activity in experiment [1] was 63%; in experiment [3] (filed as partial agonist) it was “Partial agonist”. This compound showed an IC50 in experiment [2] of 310 nM.
Regarding `CC(C)(N)C(=O)N[C@H](Cc1c[nH]c2ccccc12)c1nnc(CCc2c[nH]c3ccccc23)n1-c1ccccc1`, the Activity in experiment [1] stood at 91%. Also, in experiment [3], the half-maximal effective concentration (EC50) was 41 nM.
For `CC(C)(N)C(=O)N[C@H](Cc1c[nH]c2ccccc12)c1nnc(CCc2ccccc2)n1Cc1ccco1`, in experiment [1], the Activity amounted to 97%. The same compound registered an IC50 in experiment [2] of 420 nM. For the same compound, the EC50 in experiment [3] was found to be 23 nM.
As for `COc1ccc(CCn2c(CCc3ccccc3)nnc2[C@@H](Cc2c[nH]c3ccccc23)NC(=O)C(C)(C)N)cc1`, the Activity in experiment [1] was 82%; in experiment [3] (filed as partial agonist) it was “Partial agonist”. The same compound had an IC50 in experiment [2] of 550 nM.
The like results for `CCCCCCn1c(CCc2c[nH]c3ccccc23)nnc1[C@@H](Cc1c[nH]c2ccccc12)NC(=O)C(C)(C)N` were, in that order, 62%, “Partial agonist” and 195 nM.
For `CC(C)(N)C(=O)N[C@H](Cc1c[nH]c2ccccc12)c1nnc(CCc2ccccc2)n1Cc1ccc([N+](=O)[O-])cc1`, in experiment [1], the Activity worked out at 10%. The IC50 in experiment [2] was over 1000 nM.
For `CC(C)(N)C(=O)N[C@H](Cc1c[nH]c2ccccc12)c1nnc(Cc2c[nH]c3ccccc23)[nH]1`, in experiment [2], the IC50 is 2200 nM.
With `CC(C)(N)C(=O)N[C@H](Cc1c[nH]c2ccccc12)c1nnc(CCc2ccccc2)n1Cc1ccc(F)cc1`, the Activity was 20% in experiment [1] and “Partial agonist” in experiment [3] (filed as partial agonist). The compound also returned an IC50 in experiment [2] of 400 nM.
The like results for `CC(C)(N)C(=O)N[C@H](Cc1c[nH]c2ccccc12)c1nnc(Cc2ccccc2)n1CC(c1ccccc1)c1ccccc1` were, in that order, 60%, “Partial agonist” and over 1000 nM.
The like results for `CC(C)(N)C(=O)N[C@H](Cc1c[nH]c2ccccc12)c1nnc(CCc2c[nH]c3ccccc23)n1CCc1ccccc1` were, in that order, 25%, “Partial agonist” and 80 nM.
The like results for `CC(C)(N)C(=O)N[C@H](Cc1c[nH]c2ccccc12)c1nnc(Cc2ccccc2)n1CCc1ccccc1` were, in that order, 85%, “Partial agonist” and over 1000 nM.
`Cc1ccc(Cn2c(Cc3ccccc3)nnc2[C@@H](Cc2c[nH]c3ccccc23)NC(=O)C(C)(C)N)cc1`: the Activity is 28% in experiment [1] and “Partial agonist” in experiment [3] (filed as partial agonist). The same compound displayed an IC50 in experiment [2] of 840 nM.
Take `COc1cccc(Cn2c(CCCc3c[nH]c4ccccc34)nnc2[C@@H](Cc2c[nH]c3ccccc23)NC(=O)C(C)(C)N)c1`: the Activity in experiment [1] stood at 66%. The same compound showed an IC50 in experiment [2] of 22 nM. Moreover, the EC50 in experiment [3] worked out at 18 nM.
As for `Cn1c(CCc2c[nH]c3ccccc23)nnc1[C@@H](Cc1c[nH]c2ccccc12)NC(=O)C(C)(C)N`, in experiment [2], the IC50 was determined as 580 nM. That is a sub-micromolar value.
With `CC(C)(N)C(=O)N[C@H](Cc1c[nH]c2ccccc12)c1nnc(Cc2ccccc2)n1Cc1ccc(F)cc1`, the Activity in experiment [1] was 60%; in experiment [3] (filed as partial agonist) it was “Partial agonist”.
Consider `COc1cccc(Cn2c(CCc3c[nH]c4ccccc34)nnc2[C@@H](Cc2c[nH]c3ccccc23)NC(=O)C(C)(C)N)c1`, for which the Activity in experiment [1] was 63%. In addition, in experiment [3], the 50% effective concentration (EC50) was found to be 4 nM.
In experiment [2], `CC(C)(N)C(=O)N[C@H](Cc1c[nH]c2ccccc12)c1nncn1CCc1c[nH]c2ccccc12` displayed an IC50 of 850 nM. That is a sub-micromolar value.
For `CCc1ccc(Cn2c(CCc3ccccc3)nnc2[C@@H](Cc2c[nH]c3ccccc23)NC(=O)C(C)(C)N)cc1`, the Activity in experiment [1] is 26%. Also, the EC50 in experiment [3] stood at 11 nM.
As for `CC(C)(N)C(=O)N[C@H](Cc1c[nH]c2ccccc12)c1nnc(CCCc2c[nH]c3ccccc23)n1Cc1cccc2ccccc12`, the Activity in experiment [1] was 62%; in experiment [3] (filed as partial agonist) it was “Partial agonist”. Further, the IC50 in experiment [2] was 140 nM.
`COc1cccc(Cn2c(Cc3ccccc3)nnc2[C@@H](Cc2c[nH]c3ccccc23)NC(=O)C(C)(C)N)c1`: the results for the Activity in experiment [1] and in experiment [3] (filed as partial agonist) were 50% and “Partial agonist”, respectively.
The like results for `CC(C)(N)C(=O)N[C@H](Cc1c[nH]c2ccccc12)c1nnc(CCCc2c[nH]c3ccccc23)n1Cc1ccc(Br)cc1` were, in that order, 25% and “Partial agonist”.
For `CC(C)(N)C(=O)N[C@H](Cc1c[nH]c2ccccc12)c1nnc(CCc2c[nH]c3ccccc23)n1Cc1ccc(F)cc1`, the Activity in experiment [1] is 59%. Also, in experiment [3], the EC50 worked out at 210 nM.
`COc1cc(Cn2c(Cc3ccccc3)nnc2[C@@H](Cc2c[nH]c3ccccc23)NC(=O)C(C)(C)N)cc(OC)c1`: the Activity in experiment [1] is 29%; in experiment [3] (filed as partial agonist) it was “Partial agonist”. The same compound registered an IC50 in experiment [2] of 110 nM.
Consider `CC(C)(N)C(=O)N[C@H](Cc1c[nH]c2ccccc12)c1nnc(CCc2ccccc2)n1Cc1cccs1`, for which the figures for the Activity in experiment [1] and in experiment [3] (filed as agonist) were 91% and “Agonist”, respectively. The compound also yielded an IC50 in experiment [2] of 570 nM.
For `CC(C)(N)C(=O)N[C@H](Cc1c[nH]c2ccccc12)c1nnc(CCc2ccccc2)n1Cc1cccc2ccccc12`, the Activity in experiment [1] is 40%; in experiment [3] (filed as partial agonist) it was “Partial agonist”. Besides, in experiment [2], the IC50 was 130 nM.
The like results for `CC(C)(N)C(=O)N[C@H](Cc1c[nH]c2ccccc12)c1nnc(Cc2ccccc2)n1Cc1ccc(Br)cc1` were, in that order, 16%, “Partial agonist” and 440 nM.
With `CCCCCCn1c(Cc2ccccc2)nnc1[C@@H](Cc1c[nH]c2ccccc12)NC(=O)C(C)(C)N`, the results for the Activity in experiment [1] and in experiment [3] (filed as partial agonist) were 67% and “Partial agonist”, respectively. The same compound registered an IC50 in experiment [2] of 470 nM.
Turning to `COc1ccc(Cn2c(Cc3c[nH]c4ccccc34)nnc2[C@@H](Cc2c[nH]c3ccccc23)NC(=O)C(C)(C)N)c(OC)c1`, the IC50 in experiment [2] came out at 1000 nM.
Regarding `CC(C)(N)C(=O)N[C@H](Cc1c[nH]c2ccccc12)c1nnc(CCc2c[nH]c3ccccc23)n1Cc1cccc2ccccc12`, the figures for the Activity in experiment [1] and in experiment [3] (filed as partial agonist) were 54% and “Partial agonist”, respectively.
As to `CC(C)(N)C(=O)N[C@H](Cc1c[nH]c2ccccc12)c1nnc(Cc2ccccc2)n1Cc1ccccc1`, the Activity was 44% in experiment [1] and “Partial agonist” in experiment [3] (filed as partial agonist). In addition, the IC50 in experiment [2] turned out to be 500 nM.
